Most compounds without a hit are left out; they make up all but 0.72% or so of the library.
bIAP activator = increases bovine intestinal alkaline phosphatase activity; 200,000 compounds, 0.17% hits; AID 1016; purified bovine IAP, CDP-star luminescence, 30 min; stronger effect = higher value; fold of DMSO-control signal, blank-subtracted; activation factor at 20 µM;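 active = activation factor of 2 or more at 20 µM, a signal rise over negative controls twice the positive control's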
mIAP activ = increases mouse intestinal alkaline phosphatase activity; muIAP, CDP-Star luminescence, 30 min; stronger effect = higher value; 1 = vehicle-only enzyme signal, 0 = enzyme-free wells; activation factor at 10 µM; 330,000 compounds, 0.24% hits;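 active = activation factor of at least 2 at 20 µM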
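System: Mouse IAP enzyme | Also added: CDP-Star substrate | Dosing: Compounds dispensed in DMSO | Schedule: 30 min enzyme-substrate-compound incubation at room temperature | Technique: Chemiluminescence readout | Control set: DMSO-only wells and no-enzyme negative control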
hIAP block = blocks human intestinal alkaline phosphatase; purified IAP, CDP-Star luminescence, 30 min; inhibition, % at 10 µM; AID 2544; P09923; 330,000 compounds, 0.12% hits;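 active = inhibition reaching a set limit with compound at 10 µM in the primary screen, cut at about 35% in these data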;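 also: plate controls were DMSO wells with enzyme for no effect and no-enzyme buffer wells for full effect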
Target sequence (P09923 whole entry, looked up): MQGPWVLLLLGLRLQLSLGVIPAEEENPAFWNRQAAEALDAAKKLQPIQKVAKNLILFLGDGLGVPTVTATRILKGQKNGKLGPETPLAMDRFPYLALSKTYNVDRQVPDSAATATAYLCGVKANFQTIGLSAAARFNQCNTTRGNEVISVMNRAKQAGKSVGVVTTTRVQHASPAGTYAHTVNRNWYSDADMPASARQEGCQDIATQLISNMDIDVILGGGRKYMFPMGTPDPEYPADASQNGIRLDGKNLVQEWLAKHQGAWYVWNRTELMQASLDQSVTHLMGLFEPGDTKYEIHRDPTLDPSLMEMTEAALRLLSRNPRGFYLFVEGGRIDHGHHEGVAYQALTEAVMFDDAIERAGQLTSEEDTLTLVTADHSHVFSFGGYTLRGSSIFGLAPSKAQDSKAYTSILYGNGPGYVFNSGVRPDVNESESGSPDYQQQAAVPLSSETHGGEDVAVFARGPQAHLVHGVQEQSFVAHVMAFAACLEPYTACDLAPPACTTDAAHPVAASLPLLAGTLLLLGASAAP
bIAP inh = intestinal alkaline phosphatase (bovine) inhibition. purified bovine IAP, CDP-star luminescence, 30 min. inhibition, % at 20 µM. 190,000 tested, under 10 active;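 active = over 50% inhibition of intestinal alkaline phosphatase at 20 µM in the single-dose screen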
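test system = bovine IAP enzyme | medium = DEA buffer 100 mM, pH 9.8, with MgCl2 1.0 mM, ZnCl2 0.02 mM | detection = luminescence | dosing = single compound dose of 20 µM, 2% DMSO final | incubation = 30 min reaction at room temperature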
hIAP activ = human IAP activation; P09923; purified human IAP, CDP-Star luminescence, 30 min; stronger effect = higher value; 1 = vehicle-only enzyme, 0 = enzyme-free background; activation factor at 10 µM; 330,000 compounds, 0.16% hits;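 active = activation factor of the enzyme at least 2-fold when tested at 20 µM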
mIAP block = blocks mouse intestinal alkaline phosphatase; purified mouse IAP, CDP-Star luminescence, 30 min; inhibition, % at 10 µM; 330,000 compounds, 0.2% hits; AID 2806;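 active = inhibition of at least 40% at 10 µM in the primary screen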;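 also: plate controls were DMSO with enzyme for no effect and no enzyme wells for full effect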
hIAP act confirm = human IAP activation confirmation; shares compounds with hIAP activ; purified IAP, CDP-Star luminescence, 30 min; stronger effect = lower value; 880 compounds, 10% hits; AID 434926; activation (%Activity, negative = activation), % at 8.3 µM;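 active = at least twofold enzyme activation in any of six single-dose repeats, which the averaged readout prints as negative percent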
Active calls of the source: *; . = no result shown.

SMILES	bIAP activator	mIAP activ	hIAP block	bIAP inh	hIAP activ	mIAP block	hIAP act confirm
O=C(NNC(=O)c1nc2ccccc2[nH]1)OCc1ccccc1	.	0.88	-161	.	2.6*	12	-25
Cc1cc2c(cc1C)NC(CC(=O)NCc1ccccc1)C(=O)N2 (centres undefined)	0.8	0.88	-2	16	1	12	.
Cc1c(C)n(Cc2ccccc2)c2ccc(C(=O)O)cc12	.	0.98	2	.	0.98	2	.
CCOc1ccc(NC(=O)[C@@H](NC(=O)OCc2ccccc2)[C@@H](C)CC)cc1	1	1	4	0	0.96	-3	.
CCOc1ccc(/C=N/NC(=O)c2[nH]ncc2Br)c(O)c1	1.4	0.79	-108	-39	2.1*	21	-294*
CCCCC(C(=O)OCC)C(N)Cc1ccc(F)cc1 (centres undefined)	1.1	0.96	-17	-14	1.2	4	.
O=C(CN1CCN(S(=O)(=O)c2ccc3ccccc3c2)CC1)Nc1ccc2c(c1)CCC2	0.9	0.83	-104	12	2*	17	-3
Cc1ccc(S(=O)(=O)/N=C2/NC(=O)/C(=C\c3ccccc3)S2)cc1	.	0.97	-8	.	1.1	3	.
COc1cc(/C=C2\SC(=S)N(Nc3ccccc3)C2=O)ccc1O	1	0.59	40*	-4	0.6	41*	8
Cc1cc(C)nc(NS(=O)(=O)c2ccc(NC(=O)c3ccc(S(=O)(=O)N(C)C)cc3)cc2)n1	.	0.96	-3	.	1	4	.
CC(=O)N[C@@H](C)C(=O)N1CCN(S(=O)(=O)c2ccc(Cl)cc2)CC1	1	0.95	-177	-4	2.8*	5	-38
Cc1ccc(C)c(NC(=O)CCC(=O)N/N=C/c2ccc[nH]2)c1	0.9	0.64	9	8	0.91	36	.
CC(=O)NNc1ncnc2c1cnn2-c1ccccc1	1.4	0.81	-204	-44	3*	19	-69
CC(=O)Nc1cccc(OCCCNS(=O)(=O)c2ccc(C#N)cc2)c1	.	1.1	-8	.	1.1	-11	.
N#CCC(=O)NNC(=S)NC(=O)C(c1ccccc1)c1ccccc1	1.6	0.91	-53	-64	1.5	10	.
O=C(Cn1c(COc2ccccc2)nc2ccccc21)Nc1cccc(Cl)c1	1.2	1.1	1	-19	0.99	-6	.
Cc1cc(NC(=O)CSc2ncnc3sccc23)no1	1	0.98	6	-4	0.94	2	.
COc1ccc(-c2nc(SC(CC(=O)NCCO)c3cccs3)n[nH]2)cc1 (centres undefined)	0.8	1	6	17	0.94	-5	.
O=C(NCc1ccc2c(c1)OCO2)c1cc(-c2cc(Cl)ccc2O)n[nH]1	.	1.3	-108	.	2.1*	-28	18
CCCCCN1CC(O)=C(c2nc3ccccc3[nH]2)C1=N	1.1	1.3	-111	-13	2.1*	-30	-45
Cn1cc(CNCc2cnc3ccccn23)c(-c2ccc(Oc3ccccc3)cc2)n1	1.2	0.99	-169	-17	2.7*	1	2
O=C(COc1ccc(Br)cc1)NCCCn1ccnc1	.	0.99	-155	.	2.6*	1	51
COc1ccc(OC)c(NC(=O)c2cc(-c3ccc(C)cc3O)n[nH]2)c1	1.4	1	-116	-37	2.2*	-4	-36
CCn1c2ccccc2c2cc(NC(=O)c3coc(=O)c(Br)c3)ccc21	.	0.85	42*	.	0.58	15	39
COc1ccc(NC(=O)CN(C)C(=O)c2ccc(NS(=O)(=O)c3ccc(F)cc3)cc2)cc1	.	0.92	4	.	0.96	8	.
CCOc1ccccc1NC(=O)NCCc1c[nH]c2ccccc12	.	1.2	-20	.	1.2	-21	.
CCc1nn(CC(=O)NC(C)CCc2ccccc2)c(=O)c2cc3cc(F)ccc3n12 (centres undefined)	.	1.1	-120	.	2.2*	-12	-59
O=C(N/N=C/c1ccc[nH]1)c1cccc(Br)c1	1.6	0.71	1	-56	0.99	29	.

Compound activity as filed in PubChem BioAssay.
